Among the data in ChEMBL document CHEMBL4196214, “Inhibition of p53-Murine Double Minute 2 (MDM2) Interactions with 3,3'-Spirocyclopentene Oxindole Derivatives” (J Med Chem, 2018) are IC50 and inhibition values, retold here.

The structures appear in SMILES notation. Activity calls are given as the source filed them. The calls are words filed in the database; no cut-off is given here.

The target in assay [1] is Tumour suppressor p53/oncoprotein Mdm2 (Homo sapiens, UniProt Q00987). The assay is described as follows: Inhibition of human MDM2 (1 to 125 residues) and p53 (unknown origin) interaction pre-incubated for 20 mins before peptide-2-biot addition and measured after 3 hrs by HTRF assay. The class given is protein assay. A general note: Time-resolved FRET reads energy transfer from a long-lived donor to a nearby acceptor.

Assay [2] concerns the target T1, Tumour suppressor p53/oncoprotein Mdm2 (Homo sapiens) (UniProt P04637+Q00987). The assay is described as follows: Inhibition of MDM2/p53 interaction in human HCT116 cells deficient in p53 assessed as increase in MDM2 protein levels at 10 uM incubated for 6 hrs by Western blot method. The assay is classed as cell-based. In short, it runs like this: (§1)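 HCT116 cells, p53 +/+ and isogenic p53 −/−, treated with compound at 10 μM for 6 h. Lysates probed by Western blot for p53, MDM2 and p21 protein levels. Actin served as the loading control.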
In general terms: Immunoblotting shows a protein as a band on a membrane.

For assay [3], the target named is T1, Tumour suppressor p53/oncoprotein Mdm2 (Homo sapiens). The assay is described as follows: Inhibition of MDM2/p53 interaction in human HCT116 cells expressing wild type p53 assessed as increase in p53 activation at 10 uM incubated for 6 hrs by Western blot method. The assay is classed as cell-based. In short, it runs like this: as §1
For assay [4] the target is unchanged. The assay is described as follows: Inhibition of MDM2/p53 interaction in human HCT116 cells expressing wild type p53 assessed as increase in MDM2 protein levels at 10 uM incubated for 6 hrs by Western blot method. The assay is classed as cell-based. In short, it runs like this:
as §1

Assay [5] shares this target. The assay is described as follows: Inhibition of MDM2/p53 interaction in human HCT116 cells expressing wild type p53 assessed as increase in p21 protein levels at 10 uM incubated for 6 hrs by Western blot method. The class given is cell-based. In short, it runs like this: as §1
Assay [6] has the same target. The assay is described as follows: Inhibition of MDM2/p53 interaction in human HCT116 cells deficient in p53 assessed as increase in p53 activation at 10 uM incubated for 6 hrs by Western blot method. The assay is classed as cell-based. In short, it runs like this: as §1
Assay [7] shares this target. As to the kind of experiment: Inhibition of MDM2/p53 interaction in human HCT116 cells deficient in p53 assessed as increase in p21 protein levels at 10 uM incubated for 6 hrs by Western blot method. The assay is classed as cell-based. In short, it runs like this: as §1
For the next assay, the system named is SJSA-1. The assay is described as follows: Antiproliferative activity against human SJSA1 cells expressing wild type p53 incubated for 72 hrs by MTS assay. The class given is functional, cell-based. The following applies: SJSA-1, 72 h. In short, it runs like this: (§2)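 Cells treated with compound for 72 h; IC50 fitted to polynomial curves from three separate experiments, reported as average with standard deviation. HCT116 p53 −/− is an isogenic p53 knockout line. H1299 carries a homozygous partial deletion of the p53 gene and expresses no p53 protein.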

The test system of assay [8] is HCT-116. As to the kind of experiment: Antiproliferative activity against human HCT116 cells expressing wild type p53 incubated for 72 hrs by MTS assay. The class given is functional, cell-based. The following applies: HCT-116, 72 h. In short, it runs like this: as §2
On the technique in general: Tetrazolium assays rely on reduction of a dye to a coloured formazan, in cell work by metabolically active cells.

The next assay concerns NCI-H1299. The assay is described as follows: Antiproliferative activity against p53 -/- human NCI-H1299 cells incubated for 72 hrs by MTS assay. The assay is classed as functional, cell-based. The following applies: NCI-H1299, 72 h. In short, it runs like this: as §2
The subject of assay [9] is HCT-116. The assay is described as follows: Antiproliferative activity against p53 -/- human HCT116 cells incubated for 72 hrs by MTS assay. The assay is classed as functional, cell-based. The following applies: HCT-116, 72 h. In short, it runs like this: as §2

Tumour suppressor p53/oncoprotein Mdm2, sequence (P04637 whole entry, the tested form may be a part): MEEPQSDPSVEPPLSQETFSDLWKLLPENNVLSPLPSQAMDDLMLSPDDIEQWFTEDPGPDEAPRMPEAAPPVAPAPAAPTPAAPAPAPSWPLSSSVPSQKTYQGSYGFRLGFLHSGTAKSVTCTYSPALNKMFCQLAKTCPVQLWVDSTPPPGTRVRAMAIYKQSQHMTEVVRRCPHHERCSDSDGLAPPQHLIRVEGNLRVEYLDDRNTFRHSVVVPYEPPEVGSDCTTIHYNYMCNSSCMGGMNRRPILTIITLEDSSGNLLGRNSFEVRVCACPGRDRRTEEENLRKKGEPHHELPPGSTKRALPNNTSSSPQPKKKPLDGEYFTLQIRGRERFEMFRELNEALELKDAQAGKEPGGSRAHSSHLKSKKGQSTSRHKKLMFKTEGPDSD
Tumour suppressor p53/oncoprotein Mdm2, sequence (Q00987 whole entry, the tested form may be a part): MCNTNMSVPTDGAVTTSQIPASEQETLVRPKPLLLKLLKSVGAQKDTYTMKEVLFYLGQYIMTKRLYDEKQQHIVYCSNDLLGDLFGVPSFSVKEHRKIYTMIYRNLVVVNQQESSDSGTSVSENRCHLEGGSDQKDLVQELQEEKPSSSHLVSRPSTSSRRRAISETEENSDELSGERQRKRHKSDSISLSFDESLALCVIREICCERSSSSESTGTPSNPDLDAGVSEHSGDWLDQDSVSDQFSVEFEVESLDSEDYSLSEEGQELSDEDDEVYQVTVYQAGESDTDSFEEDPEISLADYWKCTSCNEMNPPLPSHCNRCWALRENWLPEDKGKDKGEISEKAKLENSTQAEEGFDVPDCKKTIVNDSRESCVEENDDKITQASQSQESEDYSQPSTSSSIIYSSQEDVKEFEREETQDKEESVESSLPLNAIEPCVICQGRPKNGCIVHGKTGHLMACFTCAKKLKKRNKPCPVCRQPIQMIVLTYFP
T1 sequence (P04637 whole entry, looked up): as the sequence (P04637 whole entry, the tested form may be a part) above
T1 sequence (Q00987 whole entry, looked up): as the sequence (Q00987 whole entry, the tested form may be a part) above

Usually IC50 stands for the concentration needed to halve the response being measured. As for `CC(C)(C)C[C@@H]1C=C(C(=O)N[C@H]2CC[C@H](O)CC2)[C@H](c2cccc(Cl)c2F)[C@]12C(=O)Nc1cc(Cl)ccc12` (racemic), in [1], the IC50 is 619 nM. This counts as sub-micromolar.
`CC(C)(C)CC1C=C(C(=O)Nc2ccc(C(=O)O)cc2)C(c2cccc(Cl)c2F)C12C(=O)Nc1cc(Cl)ccc12` (single isomer, unassigned; (+)) returned a 50% inhibitory concentration (IC50) in [1] of 655 nM.
On the same count and under the same terms, with `CC(C)(C)CC1C=C(C(=O)NCCN2CCOCC2)C(c2cccc(Cl)c2F)C12C(=O)Nc1cc(Cl)ccc12` (single isomer, unassigned; (-)) the figure was 1140 nM.
The same measure, in the same setting: the result for `CC(C)(C)CC1C=C(C(=O)NC2CCC(O)CC2)C(c2cccc(Cl)c2F)C12C(=O)Nc1cc(Cl)ccc12` (single isomer, unassigned; (+)) reads 303 nM.
In the case of `CC(C)(C)CC1C=C(C(=O)O)C(c2cccc(Cl)c2F)C12C(=O)Nc1cc(Cl)ccc12` (single isomer, unassigned; (+)) [listing 1 of 2 here], the inhibition entry in [2], in assay [6] and in [7] was “inactive” throughout. In addition, the inhibition entry in [3], in assay [4] and in assay [5] was “Active” each time.
`CC(C)(C)CC1C=C(C(=O)NCCN2CCOCC2)C(c2cccc(Cl)c2F)C12C(=O)Nc1cc(Cl)ccc12` (single isomer, unassigned; (+)) [listing 1 of 2 here]: the IC50 is 0.96 µM in the assay on SJSA-1; 2.92 µM in the assay with HCT-116 [8]; 23.7 nM in [1]; 9.73 µM with NCI-H1299; above 20 µM in the assay with HCT-116 [9].
For `CC(C)(C)CC1C=C(C(=O)O)C(c2cccc(Cl)c2F)C12C(=O)Nc1cc(Cl)ccc12` (single isomer, unassigned; (+)) [listing 2 of 2 here], in that order: 7.8 µM, 11.6 µM, 3.1 nM, above 20 µM and above 20 µM.
Compound `CC(C)(C)CC1C=C(C(=O)Nc2ccc(C(=O)O)cc2)C(c2cccc(Cl)c2F)C12C(=O)Nc1cc(Cl)ccc12` (single isomer, unassigned; (-)) showed a half-maximal inhibitory concentration (IC50) in assay [1] of 1040 nM. That is a single-digit micromolar value.
Regarding `COc1ccc(C2=N[C@@H](c3ccc(Cl)cc3)[C@@H](c3ccc(Cl)cc3)N2C(=O)N2CCNC(=O)C2)c(OC(C)C)c1` [NUTLIN-3], the concentration for half-maximal inhibition (IC50) in the assay with SJSA-1 was 1.44 µM; in the assay with HCT-116 [8], 1.3 µM; in the assay with NCI-H1299, 10.4 µM; in the assay on HCT-116 [9], above 20 µM.
`CC(C)(C)C[C@H]1C=C(C(=O)NCCN2CCOCC2)[C@@H](c2cccc(Cl)c2F)[C@]12C(=O)Nc1cc(Cl)ccc12` (racemic): the IC50 in [1] is 3680 nM.
With `CC(C)(C)CC1C=C(C(=O)NC2CCC(O)CC2)C(c2cccc(Cl)c2F)C12C(=O)Nc1cc(Cl)ccc12` (single isomer, unassigned; (-)), 3720 nM corresponded to half-maximal inhibition in assay [1] (IC50).
For `CC(C)(C)CC1C=C(C(=O)NC2CC(C)(O)C2)C(c2cccc(Cl)c2F)C12C(=O)Nc1cc(Cl)ccc12` (single isomer, unassigned; (+)), in assay [1], the IC50 came out at 712 nM.
On the same count and under the same terms, with `CC(C)(C)C[C@@H]1C=C(C(=O)N[C@H]2C[C@@](C)(O)C2)[C@H](c2cccc(Cl)c2F)[C@]12C(=O)Nc1cc(Cl)ccc12` (racemic) the figure was 1260 nM; with `CC(C)(C)C[C@H]1C=C(C(=O)NCCN2CCOCC2)[C@H](c2cccc(Cl)c2F)[C@]12C(=O)Nc1cc(Cl)ccc12` (racemic), 739 nM.
Regarding `CC(C)(C)C[C@@H]1C=C(C(=O)O)[C@H](c2cccc(Cl)c2F)[C@]12C(=O)Nc1cc(Cl)ccc12` (racemic), the IC50 with SJSA-1 is 7.44 µM; in the assay with HCT-116 [8], 10.5 µM; in assay [1], 10.1 nM; in the assay with NCI-H1299, above 20 µM; in the assay on HCT-116 [9] it was above 20 µM.
Consider `CC(C)(C)CC1C=C(C(=O)NC2CC(C)(O)C2)C(c2cccc(Cl)c2F)C12C(=O)Nc1cc(Cl)ccc12` (single isomer, unassigned; (-)), for which, in [1], half-maximal inhibition (IC50) required 3030 nM.
For the compound `CC(C)(C)C[C@@H]1C=C(C(=O)NCCN2CCOCC2)[C@H](c2cccc(Cl)c2F)[C@]12C(=O)Nc1cc(Cl)ccc12` (racemic), the IC50 with SJSA-1 was 7.5 µM; in the assay with HCT-116 [8] it was 4.84 µM; in assay [1], 33 nM; with NCI-H1299, above 20 µM; in the assay on HCT-116 [9] it was above 20 µM.
In assay [1], `CC(C)(C)CC1C=C(C(=O)O)C(c2cccc(Cl)c2F)C12C(=O)Nc1cc(Cl)ccc12` (stereo in doubt; (-)-8') had an IC50 of 538 nM.
With `CC(C)(C)CC1C=C(C(=O)NCCN2CCOCC2)C(c2cccc(Cl)c2F)C12C(=O)Nc1cc(Cl)ccc12` (single isomer, unassigned; (+)) [listing 2 of 2 here], the inhibition result in assay [2], in [6] and in assay [7] was “inactive” each time. The inhibition entry in assay [3], in assay [4] and in [5] was “Active” throughout.
`CC(C)(C)C[C@@H]1C=C(C(=O)NCCN2CCOCC2)[C@@H](c2cccc(Cl)c2F)[C@]12C(=O)Nc1cc(Cl)ccc12` (racemic) returned an IC50 in assay [1] of 3380 nM.
On to `CC(C)(C)C[C@@H]1C=C(C(=O)Nc2ccc(C(=O)O)cc2)[C@H](c2cccc(Cl)c2F)[C@]12C(=O)Nc1cc(Cl)ccc12` (racemic), for which the IC50 in assay [1] was determined as 350 nM.
